Among the data in ChEMBL document CHEMBL1821702, “8,8-Dimethyldihydroberberine with improved bioavailability and oral efficacy on obese and diabetic mouse models” (Bioorg Med Chem, 2010) are bioavailability and Activity values, retold here.

Calls of active or inactive are those of the source. The calls are words filed in the database; no cut-off is given here.

The nature of data set [1]: Oral bioavailability in 12 hrs fasting Sprague-Dawley rat at 10 mg/kg. Format: ADME, organism-based. To be noted: in vivo. A digest of the protocol:
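Male Sprague–Dawley rats were fasted 12 h and gavaged at 10 mg/kg. Blood was taken retro-orbitally into heparin tubes from pre-dose to 24 h. Plasma levels of parent and of berberine/dihydroberberine were measured by LC–MS/MS.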

For data set [2], the system named is Mus musculus. The data set is described as follows: Antiobese activity in high fat diet-fed C57BL/6J mouse assessed as decrease in liver triglyceride level at 15 mg/kg/day, po for 6 weeks. Format: functional. Set-up: scale not given: the % may be the effect or the level left. A digest of the protocol: (§1)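 DIO male C57BL/6J mice received daily oral dosing in cellulose/lactose vehicle for 6 weeks and were killed after the final dose. Plasma and liver triglycerides were measured by triglyceride assay kit, and fat depots were weighed.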

Data set [3] deals with Mus musculus. The data set is described as follows: Antidiabetic activity in C57BLKS/J-db/db mouse assessed as reduction of fasting blood glucose level at 50 mg/kg/day, po for 3 weeks. Set-up: scale not given: the % may be the effect or the level left. It is filed as functional.
For data set [4], the system named is Mus musculus. The experiment in a line: Antidiabetic activity in high fat diet-fed C57BL/6J mouse assessed as increase in glucose tolerance at 15 mg/kg/day, po for 4 weeks measured after 120 mins by intraperitoneal glucose tolerance test. It is filed as functional, organism-based. A digest of the protocol:
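High-fat-diet (60 kcal%, 8 weeks) male C57BL/6J mice were randomized by body weight and fed glucose, then dosed orally once daily in cellulose/lactose vehicle. ipGTT was done at 4 weeks: D-glucose 2 g/kg ip, glucometer readings at 0, 15, 30, 60, 90 and 120 min. n = 5–8.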

In data set [5] the test system is Mus musculus. The data set is described as follows: Antidiabetic activity in high fat diet-fed C57BL/6J mouse assessed as alleviation of insulin resistance at 15 mg/kg/day, po for 4 weeks measured after 90 mins by insulin tolerance test. It is filed as functional, organism-based. In a few lines:
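Male C57BL/6J mice were fed a 60 kcal% fat diet for 8 weeks, randomized, then gavaged daily in 0.5% microcrystalline cellulose/1.6% lactose vehicle. ITT was run at 4 weeks: 6 h fast, insulin 0.75 U/kg ip, blood glucose at 0, 15, 30, 60, 90 and 120 min. Mean ± SE, n = 5–8.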

Data set [6] concerns L6. The data set is described as follows: Increase in glucose uptake in rat differentiated L6 myotubes after 2 hrs. It is filed as functional. In a few lines: (§2)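 Fully differentiated L6 myotubes were serum-starved 2 h, then treated with compound for 15 min to 2 h (dose series at 1 h). Glucose uptake was measured relative to DMSO control. Mean of three independent experiments ± SE.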

Data set [7] has as its system Mus musculus. The data set is described as follows: Antiobese activity in high fat diet-fed C57BL/6J mouse assessed as decrease in plasma triglyceride level at 15 mg/kg/day, po for 6 weeks. Format: functional. Set-up: scale not given: the % may be the effect or the level left. A digest of the protocol: as §1
Data set [8] has as its system Mus musculus. The experiment in a line: Antiobese activity in high fat diet-fed C57BL/6J mouse assessed as decrease in subcutaneous fat at 15 mg/kg/day, po for 6 weeks. It is filed as functional. Set-up: scale not given: the % may be the effect or the level left. A digest of the protocol:
as §1

For data set [9], the system named is Mus musculus. The experiment in a line: Toxicity in high fat diet-fed C57BL/6J mouse assessed as change in body weight at 15 mg/kg/day, po for 6 weeks. Set-up: route oral. To be noted: in vivo, 1008 h. It is filed as organism-based. A digest of the protocol:
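Male C57BL/6J mice (purchased at 6 weeks of age) fed 60 kcal% fat diet for 8 weeks, then randomized by body weight and fed glucose. Dosed orally once daily for 6 weeks in vehicle of 0.5% microcrystalline cellulose plus 1.6% lactose. Groups: high-fat vehicle, metformin 250 mg/kg positive control, chow-fed vehicle. Body weight and food intake recorded daily.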

Data set [10] relates to Mus musculus. The data set is described as follows: Toxicity in C57BLKS/J-db/db mouse assessed as change in adipose tissue mass at 50 mg/kg/day, po for 6 weeks. Set-up: route oral. To be noted: in vivo, 1008 h. Format: organism-based. In a few lines: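 db/db mice (half male, half female) were dosed by oral gavage daily for 6 weeks in 0.5% microcrystalline cellulose/1.6% lactose vehicle. Body weight and food intake were recorded daily. Mice were killed after the final dose, and liver and fat depots were weighed and expressed relative to body weight.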

Data set [11] concerns Mus musculus. The experiment in a line: Antiobese activity in C57BLKS/J-db/db mouse assessed as decrease in plasma triglyceride level at 50 mg/kg/day, po […]. It is filed as functional. Set-up: scale not given: the % may be the effect or the level left. A digest of the protocol: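 db/db mice were gavaged once daily in 0.5% microcrystalline cellulose/1.6% lactose vehicle for 6 weeks and killed after the final dose. Plasma triglycerides were measured with a colorimetric triglyceride assay kit.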

For data set [12], the system named is L6. The experiment in a line: Increase in glucose uptake in rat differentiated L6 myotubes after 1 hr. It is filed as functional, cell-based. In a few lines: as §2
Data set [13] deals with L6. The data set is described as follows: Increase in intracellular AMP:ATP ratio in rat differentiated L6 myotubes after 1 hr. It is filed as functional, cell-based. In a few lines: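 Differentiated L6 myotubes were serum-starved 2 h and incubated 1 h with increasing concentrations. Intracellular AMP, ADP and ATP were measured and the AMP:ATP ratio calculated, with berberine 5 µM as positive control. Three independent experiments ± SE.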

Data set [14] concerns Mus musculus. The experiment in a line: Antidiabetic activity in C57BLKS/J-db/db mouse assessed as decrease in area under curve at 50 mg/kg/day, po for 4 weeks by insulin tolerance test. Format: functional. Set-up: scale not given: the % may be the effect or the level left.
Data set [15] deals with Mus musculus. The data set is described as follows: Antidiabetic activity in C57BLKS/J-db/db mouse assessed as decrease in fed blood glucose level at 50 mg/kg/day, po for 3 weeks. Format: functional. Set-up: scale not given: the % may be the effect or the level left.

Regarding `COc1ccc2c(c1OC)C(C)(C)[N+]1=C(C2)c2cc3c(cc2CC1)OCO3.[Cl-]` [8,8-dimethyldihydroberberine], the bioavailability (commonly the share of a dose that reaches the circulation, judged against a reference dose that is usually intravenous) in [1] turned out to be 10%. Further, the Activity is 36% with Mus musculus [2]; 24% with Mus musculus [3]; 84% in the data set on L6 [6]; 26% in the data set on Mus musculus [7]; 36% with Mus musculus [8]; “Non-toxic” with Mus musculus [9]. The Activity result in the data set with Mus musculus [10] was “Non-toxic”; in the data set on Mus musculus [11], 38%; with L6 [12], “Dose-dependent effect”; with L6 [13], “Dose-dependent effect”; with Mus musculus [14], 28%; in the data set with Mus musculus [15] it was 24%. The result in the data set on Mus musculus [4] and with Mus musculus [5] was Active.
